Experiments:
HaCaT [1] = assay: Antihyperproliferative activity against human HaCaT cells after 48 hrs by phase contrast microscopy; assay type: functional, cell-based
Procedure, shortened: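 HaCaT keratinocytes were exposed for 48 h, then dispersed cells were counted under phase contrast. Inhibition was (1 − test/control) × 100, with test N = 3 and control N = 6–8, checked by Student's t test (P < 0.05). IC50 came from nonlinear regression.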

HaCaT [2] = assay: Cytotoxicity against human HaCaT cells assessed as LDH release at 2 uM after 4 hrs by UV method; assay type: cell-based
Procedure, shortened: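 HaCaT cells were given compound at 2 μM for 4 h at 37 °C. Extracellular LDH in the supernatant was read by the UV method with pyruvate and NADH and reported as mU/mL. Vehicle control was 0.2% DMSO in medium; Brij 35 plus ultrasound was the positive control. N = 3.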

[3] = molecular target: NQO1 protein (Homo sapiens) (UniProt Q3B792); assay: Activity of human recombinant NQO-1 assessed as rate of superoxide generation measuring SOD-inhibitable reduction of succinoylated cytochrome c per unit enzyme at 25 umol/ml by spectrophotometry in presence of catalase and DTPA (reference value: 0.2 +/- 0.1 micomol/L/min)
HaCaT [4] = assay: Activity in dicoumarol-treated human HaCaT cells assessed as superoxide generation by flow cytometry (reference value: 407.59 +/- 68.7 ); assay type: functional
HaCaT [5] = assay: Induction of superoxide generation in human HaCaT cells at 50 uM after 30 min by flow cytometry (reference value: 7.1 +/- 5.2 ); assay type: functional
HaCaT [6] = assay: Ratio of compound IC50 to anthralin IC50 for human HaCaT cells; assay type: functional
HaCaT [7] = assay: Induction of superoxide generation in human HaCaT cells at 5 micomol/L after 18 hrs by flow cytometry (reference value: 367.5 +/- 80.1 ); assay type: functional
Procedure, shortened: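 HaCaT cells grown 24 h at 37 °C in DMEM with 10% FBS, then given compound at 5 μM for 18 h (0.1% DMSO final). DHE loaded for 30 min in the dark. Cells trypsinized and 2-OH-E⁺ fluorescence measured by flow cytometry (FL2, 550–600 nm) on 10000 live cells, dead cells gated out. Mean fluorescence intensity, mean ± SD, N = 3. DMSO-only control.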

[8] = molecular target: T1, NADPH--cytochrome P450 reductase (Homo sapiens, UniProt P16435); assay: Activity of human recombinant cytochrome P450 reductase assessed as rate of superoxide generation measuring SOD-inhibitable reduction of succinoylated cytochrome c per 2 mU enzyme at 100 umol/ml by spectrophotometry in presence of catalase and DTPA (reference value: 0.2 +/- 0.1 micomol/L/min)
T1 sequence (P16435 whole entry): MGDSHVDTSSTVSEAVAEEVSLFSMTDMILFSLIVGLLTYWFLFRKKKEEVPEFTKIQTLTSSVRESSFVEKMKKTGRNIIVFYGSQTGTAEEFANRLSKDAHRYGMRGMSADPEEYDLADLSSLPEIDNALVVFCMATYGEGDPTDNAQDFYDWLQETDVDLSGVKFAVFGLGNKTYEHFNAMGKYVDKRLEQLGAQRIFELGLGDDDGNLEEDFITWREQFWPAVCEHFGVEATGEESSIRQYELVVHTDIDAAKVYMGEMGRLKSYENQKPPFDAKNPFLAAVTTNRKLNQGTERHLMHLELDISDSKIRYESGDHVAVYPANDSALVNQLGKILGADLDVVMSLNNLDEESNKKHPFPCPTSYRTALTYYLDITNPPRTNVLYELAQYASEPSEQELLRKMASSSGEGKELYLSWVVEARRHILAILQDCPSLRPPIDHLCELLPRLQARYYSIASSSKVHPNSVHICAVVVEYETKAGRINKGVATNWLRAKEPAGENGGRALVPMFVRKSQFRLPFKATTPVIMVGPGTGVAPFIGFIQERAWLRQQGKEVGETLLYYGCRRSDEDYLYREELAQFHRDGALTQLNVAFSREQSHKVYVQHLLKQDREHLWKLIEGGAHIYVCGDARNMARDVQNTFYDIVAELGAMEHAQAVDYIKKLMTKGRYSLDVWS

HaCaT [9] = assay: Ratio of compound IC50 to beta-lapachone IC50 for human HaCaT cells; assay type: functional

NQO1 protein (Homo sapiens), sequence (Q3B792 as listed by the source): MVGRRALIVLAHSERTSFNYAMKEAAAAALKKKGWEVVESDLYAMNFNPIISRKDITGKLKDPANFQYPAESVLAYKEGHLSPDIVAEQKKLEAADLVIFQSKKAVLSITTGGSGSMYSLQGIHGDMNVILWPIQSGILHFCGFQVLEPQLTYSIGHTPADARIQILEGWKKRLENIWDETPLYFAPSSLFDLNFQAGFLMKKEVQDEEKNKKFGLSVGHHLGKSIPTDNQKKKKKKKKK

Compound O=C(Oc1ccccc1)c1cc2c(o1)C(=O)c1ccccc1C2=O has an IC50 (HaCaT [1]) of over 30000 nM.
Compound O=C(OCc1ccco1)c1cc2c(o1)C(=O)c1ccccc1C2=O has an IC50 (HaCaT [1]) of 8230 nM.
O=C(c1ccco1)c1cc2c(o1)C(=O)c1ccccc1C2=O was tested, and the IC50 (HaCaT [1]) was 550 nM and the Activity (HaCaT [2]) was 167 mU/ml.
O=C(OC1CCCCC1)c1cc2c(o1)C(=O)c1ccccc1C2=O gave an IC50 (HaCaT [1]) of 2930 nM.
For O=C(c1cccnc1)c1cc2c(o1)C(=O)c1ccccc1C2=O, the IC50 (HaCaT [1]) was 370 nM and the Activity (HaCaT [2]) was 202 mU/ml.
Compound O=C1c2ccccc2C(=O)c2oc(/C=C/c3ccccc3)cc21 has an IC50 (HaCaT [1]) of over 30000 nM.
CCC(=O)c1cc2c(OC(C)=O)c3ccccc3c(OC(C)=O)c2o1 gave an IC50 (HaCaT [1]) of 800 nM and an Activity (HaCaT [2]) of 185 mU/ml.
O=C1c2ccccc2C(=O)c2oc(-c3nnn[nH]3)cc21 gave an IC50 (HaCaT [1]) of over 30000 nM and an Activity (HaCaT [2]) of 380 mU/ml.
Work on CCOC(=O)C(=Cc1cc2c(o1)C(=O)c1ccccc1C2=O)C(=O)OCC yielded an IC50 (HaCaT [1]) of 1110 nM and an Activity (HaCaT [2]) of 186 mU/ml.
With COc1c2ccccc2c(OC)c2oc(C(=O)c3ccccc3)cc12 the IC50 (HaCaT [1]) was over 30000 nM.
O=Cc1cc2c(o1)C(=O)c1ccccc1C2=O gave an IC50 (HaCaT [1]) of 2760 nM and an Activity (HaCaT [2]) of 186 mU/ml.
With CC(C)C(=O)c1cc2c(o1)C(=O)c1ccccc1C2=O the IC50 (HaCaT [1]) was 440 nM.
O=C(c1ccccc1)c1cc2c(o1)C(=O)c1ccccc1C2=O showed an IC50 (HaCaT [1]) of 720 nM and an Activity (HaCaT [2]) of 318 mU/ml.
Compound CCc1cc2c(o1)C(=O)c1ccccc1C2=O has an IC50 (HaCaT [1]) of 12200 nM.
CCc1noc(-c2cc3c(o2)C(=O)c2ccccc2C3=O)n1 showed an Activity [3] of 1.9 µmol/L/min, an IC50 (HaCaT [1]) of 170 nM and an Activity (HaCaT [2]) of 157 mU/ml. For the same compound, the Flu intensity (HaCaT [4]) was 1279, the Flu intensity (HaCaT [5]) was 17 and the “Ratio IC50” value (HaCaT [6]) was 4. The Flu intensity (HaCaT [7]) was 1287, the Activity [8] was 1.8 µmol/L/min and the “Ratio IC50” value (HaCaT [9]) was 5.
CC(C)COC(=O)c1cc2c(o1)C(=O)c1ccccc1C2=O gave an IC50 (HaCaT [1]) of 2860 nM.
COC(=O)c1cc2c(o1)C(=O)c1ccccc1C2=O showed an IC50 (HaCaT [1]) of 920 nM and an Activity (HaCaT [2]) of 190 mU/ml.
Work on CC(C)OC(=O)c1cc2c(o1)C(=O)c1ccccc1C2=O yielded an IC50 (HaCaT [1]) of 990 nM.
O=C1c2ccccc2C(=O)c2oc(/C=N/O)cc21 gave an IC50 (HaCaT [1]) of 2340 nM.
In the case of CCCOC(=O)c1cc2c(o1)C(=O)c1ccccc1C2=O, the IC50 (HaCaT [1]) is reported as 1320 nM.
O=C(OCc1ccccc1)c1cc2c(o1)C(=O)c1ccccc1C2=O gave an IC50 (HaCaT [1]) of over 30000 nM.
In the case of O=C(OCc1cccs1)c1cc2c(o1)C(=O)c1ccccc1C2=O, the IC50 (HaCaT [1]) is reported as 14300 nM.
Work on CCOC(=O)/C=C/c1cc2c(o1)C(=O)c1ccccc1C2=O yielded an IC50 (HaCaT [1]) of 2510 nM.
Compound CCOC(=O)c1cc2c(o1)C(=O)c1ccccc1C2=O has an IC50 (HaCaT [1]) of 610 nM and an Activity (HaCaT [2]) of 187 mU/ml.
O=C(O)c1cc2c(o1)C(=O)c1ccccc1C2=O was tested, and the IC50 (HaCaT [1]) was over 30000 nM.
Compound CC1(C)CCC2=C(O1)c1ccccc1C(=O)C2=O [LAPACHONE] has an IC50 (HaCaT [1]) of 900 nM and an Activity (HaCaT [2]) of 268 mU/ml.
CCN(CC)C(=O)c1cc2c(o1)C(=O)c1ccccc1C2=O showed an IC50 (HaCaT [1]) of 240 nM and an Activity (HaCaT [2]) of 226 mU/ml.
O=C1c2c(O)cccc2Cc2cccc(O)c21 [ANTHRALIN] showed an Activity (HaCaT [2]) of 239 mU/ml.
With O=C(c1cc2c(o1)C(=O)c1ccccc1C2=O)c1cccs1 the IC50 (HaCaT [1]) was 670 nM and the Activity (HaCaT [2]) was 169 mU/ml.
For O=C(O)/C=C/c1cc2c(o1)C(=O)c1ccccc1C2=O, the IC50 (HaCaT [1]) was over 30000 nM.
O=C1c2ccccc2C(=O)c2oc([N+](=O)[O-])cc21 gave an IC50 (HaCaT [1]) of 2000 nM.
Compound N#Cc1cc2c(o1)C(=O)c1ccccc1C2=O has an IC50 (HaCaT [1]) of 890 nM and an Activity (HaCaT [2]) of 181 mU/ml.
For Cc1cc2c(o1)C(=O)c1ccccc1C2=O, the Activity [3] was 0.2 µmol/L/min, the IC50 (HaCaT [1]) was 7540 nM and the Flu intensity (HaCaT [4]) was 830.9. For the same compound, the Flu intensity (HaCaT [5]) was 6.4, the Flu intensity (HaCaT [7]) was 420.2 and the Activity [8] was 1.2 µmol/L/min.
For N#Cc1ccc(/C=C/c2cc3c(o2)C(=O)c2ccccc2C3=O)cc1, the IC50 (HaCaT [1]) was 7730 nM.
In the case of CCC(=O)c1cc2c(OC)c3ccccc3c(OC)c2o1, the IC50 (HaCaT [1]) is reported as over 30000 nM.
Compound CCC(=O)c1cc2c(o1)C(=O)c1ccccc1C2=O has an IC50 (HaCaT [1]) of 630 nM and an Activity (HaCaT [2]) of 270 mU/ml.
O=C1c2ccccc2C(=O)c2occc21 showed an Activity [3] of 0.4 µmol/L/min, an IC50 (HaCaT [1]) of 3850 nM and a Flu intensity (HaCaT [4]) of 601.1. It also gave a Flu intensity (HaCaT [5]) of 13, a Flu intensity (HaCaT [7]) of 452.5 and an Activity [8] of 2.2 µmol/L/min.
For CC(=O)c1cc2c(o1)C(=O)c1ccccc1C2=O [NAPABUCASIN], the Activity [3] was 1.4 µmol/L/min, the Activity (HaCaT [2]) was 255 mU/ml and the Flu intensity (HaCaT [4]) was 741.4. The Flu intensity (HaCaT [5]) was 20.5, the Flu intensity (HaCaT [7]) was 725.5 and the Activity [8] was 3 µmol/L/min.
With CC1=CC(=O)c2ccccc2C1=O [MENADIONE] the Activity [3] was 1 µmol/L/min, the IC50 (HaCaT [1]) was 15800 nM and the Flu intensity (HaCaT [4]) was 457.2. It also gave a Flu intensity (HaCaT [5]) of 44, a Flu intensity (HaCaT [7]) of 431.9 and an Activity [8] of 2.1 µmol/L/min.
Compound CC(=O)Oc1c2ccccc2c(OC(C)=O)c2oc(C(=O)c3ccccc3)cc12 has an IC50 (HaCaT [1]) of 920 nM and an Activity (HaCaT [2]) of 193 mU/ml.
